Active and inactive are the calls of the source. No cut-off for these calls is given here.
Assays:
[1] = target: T1, P2X purinoceptor 7 (Homo sapiens, UniProt Q99572); assay: Antagonist activity at human P2X7 receptor
T1 sequence (Q99572 whole entry): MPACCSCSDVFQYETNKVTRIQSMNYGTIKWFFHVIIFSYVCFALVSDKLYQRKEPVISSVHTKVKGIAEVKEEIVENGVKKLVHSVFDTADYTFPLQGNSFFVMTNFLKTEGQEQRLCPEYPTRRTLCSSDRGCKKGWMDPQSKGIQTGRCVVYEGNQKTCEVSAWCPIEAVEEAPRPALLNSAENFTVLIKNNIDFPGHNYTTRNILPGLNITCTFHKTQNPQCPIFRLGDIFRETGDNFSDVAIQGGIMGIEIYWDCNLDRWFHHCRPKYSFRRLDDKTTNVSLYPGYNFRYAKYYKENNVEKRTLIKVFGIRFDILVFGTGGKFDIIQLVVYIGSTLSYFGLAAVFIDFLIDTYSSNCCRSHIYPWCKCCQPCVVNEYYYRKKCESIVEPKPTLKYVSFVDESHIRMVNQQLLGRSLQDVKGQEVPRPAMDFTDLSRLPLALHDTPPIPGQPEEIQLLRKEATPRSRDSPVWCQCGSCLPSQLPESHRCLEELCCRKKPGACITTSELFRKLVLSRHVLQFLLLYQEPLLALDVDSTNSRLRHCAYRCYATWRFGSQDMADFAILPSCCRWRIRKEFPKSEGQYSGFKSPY

[2] = target: T2, P2X purinoceptor 7 (Mus musculus, UniProt Q9Z1M0); assay: Antagonist activity at P2X7 receptor in LPS-primed mouse J774.A1 cells assessed as inhibition of ATP-induced IL-1beta release after 30 mins by ELISA; type: cell-based
T2 sequence (Q9Z1M0 whole entry): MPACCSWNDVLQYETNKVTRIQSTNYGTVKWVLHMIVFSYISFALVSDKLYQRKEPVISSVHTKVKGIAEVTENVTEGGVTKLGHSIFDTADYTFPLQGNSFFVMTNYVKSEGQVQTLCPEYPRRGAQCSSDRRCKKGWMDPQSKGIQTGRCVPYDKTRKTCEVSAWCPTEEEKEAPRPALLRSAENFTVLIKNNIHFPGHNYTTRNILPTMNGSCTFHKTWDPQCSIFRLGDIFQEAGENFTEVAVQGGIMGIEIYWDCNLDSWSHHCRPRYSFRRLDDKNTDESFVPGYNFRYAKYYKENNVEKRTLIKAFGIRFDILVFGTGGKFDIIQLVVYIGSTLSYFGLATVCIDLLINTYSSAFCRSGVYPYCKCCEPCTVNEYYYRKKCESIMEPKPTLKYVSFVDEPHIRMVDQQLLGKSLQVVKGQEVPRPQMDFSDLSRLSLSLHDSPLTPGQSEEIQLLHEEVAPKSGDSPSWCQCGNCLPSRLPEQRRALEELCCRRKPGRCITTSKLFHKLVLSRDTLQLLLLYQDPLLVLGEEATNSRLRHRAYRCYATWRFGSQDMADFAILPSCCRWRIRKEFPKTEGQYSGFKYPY
How it was run: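 J774.A1 mouse cells stimulated with 5 mM ATP; IL-1β release measured, with IC50 taken from concentration-response data.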

[3] = target: T3, P2X purinoceptor 7 (Rattus norvegicus) (UniProt Q64663); assay: Antagonist activity at P2X7 receptor in neuropathic rat dorsal horn assessed as inhibition of long term potentiation-induced neropathic pain at 20 uM relative to control; settings: Dorsal horn of spinal cord
T3 sequence (whole entry): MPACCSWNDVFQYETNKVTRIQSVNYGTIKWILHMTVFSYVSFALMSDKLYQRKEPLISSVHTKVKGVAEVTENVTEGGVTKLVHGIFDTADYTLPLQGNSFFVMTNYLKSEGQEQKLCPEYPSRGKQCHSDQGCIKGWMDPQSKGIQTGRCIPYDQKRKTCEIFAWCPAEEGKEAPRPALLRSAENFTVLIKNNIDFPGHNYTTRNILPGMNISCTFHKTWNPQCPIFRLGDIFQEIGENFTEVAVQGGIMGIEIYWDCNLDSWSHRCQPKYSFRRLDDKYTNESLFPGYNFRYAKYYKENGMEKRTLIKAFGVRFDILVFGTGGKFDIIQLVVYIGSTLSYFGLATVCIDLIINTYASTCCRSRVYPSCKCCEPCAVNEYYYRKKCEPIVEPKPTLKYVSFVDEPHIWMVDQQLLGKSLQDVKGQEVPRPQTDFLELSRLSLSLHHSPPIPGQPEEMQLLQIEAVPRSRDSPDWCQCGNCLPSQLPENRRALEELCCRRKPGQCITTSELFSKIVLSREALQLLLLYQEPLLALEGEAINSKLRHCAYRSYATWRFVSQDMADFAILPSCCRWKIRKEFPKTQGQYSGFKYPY
How it was run: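 Ex vivo spinal cord preparation: LTP-induced pain signalling recorded in the dorsal horn of neuropathic rats. Pregabalin served as the positive control.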

[4] = target: T1, P2X purinoceptor 7; assay: Antagonist activity at P2X7 receptor in LPS/IFN-gamma-differentiated human THP1 cells assessed as inhibition of BzATP-induced IL-1beta release preincubated for 30 mins followed by BzATP induction measured after 30 mins by ELISA; type: cell-based, THP-1
How it was run: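 Human THP-1 monocytes, LPS-primed, stimulated with BzATP; IL-1β release measured by ELISA. Active compounds were screened at 1 µM, and full concentration-response curves were run to obtain IC50.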

[5] = target: T1, P2X purinoceptor 7; assay: Antagonist activity at recombinant human P2X7 receptor expressed in HEK293 cells assessed as inhibition of BzATP-induced intracellular ethidium bromide uptake after 2 hrs by fluorescence assay; type: cell-based
How it was run: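 Human HEK293 cells stably expressing recombinant human P2X7; ethidium accumulation stimulated by BzATP was measured.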

[6] = AUClast in rat at 20 mg/kg, iv; type: ADME, organism-based; design: time 0 - last, dose 20 mg/kg, route intravenous; settings: plasma
How it was run: (§1)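 Rats were dosed with the test agent intraperitoneally or by intravenous injection. Drug levels were followed in plasma over time after dosing. Intravenous and intraperitoneal exposures were compared to give absolute bioavailability.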

[7] = Cmax in rat at 10 mg/kg, ip; type: ADME, organism-based; design: dose 10 mg/kg, route intraperitoneal; settings: in vivo
How it was run: (§2)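 Rats dosed 10 mg/kg intraperitoneally; plasma concentrations were measured, and absolute bioavailability was calculated relative to intravenous dosing.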

[8] = Bioavailability in rat at 10 mg/kg, ip; type: ADME, organism-based; settings: in vivo; how it was run: as §2
[9] = AUClast in rat at 10 mg/kg, ip; type: ADME, organism-based; design: time 0 - last, dose 10 mg/kg, route intraperitoneal; settings: plasma; how it was run: as §1
[10] = Terminal half life in rat at 20 mg/kg, iv; type: ADME, organism-based; design: dose 20 mg/kg, route intravenous; settings: in vivo, read-out: beta t1/2
How it was run: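 Rats dosed intravenously; mean terminal half-life was derived from the plasma concentration decline.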

[11] = Half life in rat at 10 mg/kg, ip; type: ADME, organism-based; design: dose 10 mg/kg, route intraperitoneal; settings: in vivo
[12] = target: T4, P2X purinoceptor 7 (Homo sapiens) (UniProt Q99572); assay: Antagonist activity at recombinant human P2X7 receptor expressed in HEK293 cells assessed as inhibition of BzATP-induced intracellular ethidium bromide uptake at 10 uM after 2 hrs by fluorescence assay; type: cell-based
T4 sequence (whole entry): T1 sequence (Q99572 whole entry)

O=C([C@@H]1Cc2ccc(OS(=O)(=O)c3cccc4cnccc34)cc2CN1S(=O)(=O)c1cccc2cnccc12)N1CCN(c2ccccc2)CC1
IC50 [1]: < 1000 nM

O=C(NCC12CC3CC(CC(C3)C1)C2)c1cc(CCCNCCCO)ccc1Cl
IC50 [2]: > 60000 nM

O=C(N[C@@H](Cc1ccc(OS(=O)(=O)c2ccc([N+](=O)[O-])cc2)cc1)C(=O)N1CCN(C(=O)c2ccccc2)CC1)OCc1ccccc1
IC50 [1]: 34 nM

CC(C)C[C@H](CN)CC(=O)O
inhibition [3]: 31%

O=C1NC(=O)N(C2CCN(C(=O)c3ccc(Cl)c(C(F)(F)F)c3)CC2)C1Cc1ccc(OS(=O)(=O)c2cccc3cnccc23)cc1 (racemic)
IC50 [4]: 50 nM | IC50 [5]: 70 nM | AUC(0-t) [6]: 3530 ng·h/mL | Cmax [7]: 400 ng/mL | bioavailability [8]: 86% | AUC(0-t) [9]: 1520 ng·h/mL | IC50 [2]: 11800 nM | half-life [10]: 1.29 h | half-life [11]: 2.15 h

CC(C)(C)OC(=O)N1CCN(C(=O)[C@H](Cc2ccc(OS(=O)(=O)c3cccc4cnccc34)cc2)NS(=O)(=O)c2cccc3cnccc23)CC1
IC50 [1]: 41 nM

O=C1NC(=O)N(C2CCN(C(=O)c3ccc(Cl)c(C(F)(F)F)c3)CC2)C1c1ccc(OS(=O)(=O)c2cccc3cnccc23)cc1 (racemic)
inhibition [12]: 30%

O=C1NC(=O)N(CC2CCNCC2)C1Cc1ccc(OS(=O)(=O)c2cccc3cnccc23)cc1 (racemic)
inhibition [12]: inactive

— ChEMBL document CHEMBL3414458, “Discovery of novel 2,5-dioxoimidazolidine-based P2X(7) receptor antagonists as constrained analogues of KN62” (J Med Chem, 2015)
